Data reported in ChEMBL document CHEMBL4334424, “The winding road of the uvaretin class of natural products: from total synthesis to bioactive agent discovery” (Medchemcomm, 2019).
Active and inactive are the calls of the source. The rule behind the calls is not given here.

Key:
HCT-116 [1] = experiment: Cytotoxicity against human HCT116 cells assessed as reduction in cell viability incubated for 72 hrs by alamar blue assay; assay type: functional, cell-based; conditions: HCT-116, 72 h
Outline: (§1)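 Adherent cells were seeded at 1500 cells/well in 384-well plates and allowed 2–3 h to attach. Compounds in DMSO, diluted in media over 31.6 nM–200 μM, were tested in triplicate for 72 h continuous exposure at 37 °C, 5% CO2. Alamar Blue was added for the final 3 h and fluorescence read (ex 560/em 590 nm). IC50 was fitted from ≥3 independent experiments.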

A549 = experiment: Cytotoxicity against human A549 cells assessed as reduction in cell viability incubated for 72 hrs by alamar blue assay; assay type: functional, cell-based; conditions: A549, 72 h; outline: as §1
HeLa = experiment: Cytotoxicity against human HeLa cells assessed as reduction in cell viability incubated for 72 hrs by alamar blue assay; assay type: functional, cell-based; outline: as §1
MIA PaCa-2 [2] = experiment: Cytotoxicity against human MIAPaCa2 cells assessed as reduction in cell viability incubated for 72 hrs by alamar blue assay; assay type: functional, cell-based; conditions: MIA PaCa-2, 72 h; outline: as §1
U-937 = experiment: Cytotoxicity against human U937 cells assessed as reduction in cell viability incubated for 72 hrs by alamar blue assay; assay type: functional, cell-based; conditions: U-937, 72 h
Outline: (§2)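 Suspension cells (2200/well, 384-well) were added directly onto compound in media with no attachment period. Compounds spanned 31.6 nM–200 μM in triplicate, with 72 h exposure at 37 °C, 5% CO2. Alamar Blue was added for the last 3 h and fluorescence read (ex 560/em 590 nm). IC50 came from ≥3 independent experiments.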

REH = experiment: Cytotoxicity against human REH cells assessed as reduction in cell viability incubated for 72 hrs by alamar blue assay; assay type: functional, cell-based; outline: as §2
HCT-116 [3] = experiment: Cytotoxicity against human HCT116 cells assessed as reduction in cell viability incubated for 72 hrs in presence of 6TP by alamar blue assay; assay type: functional, cell-based
Outline: (§3)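 Combination assay in 96-well plates with 100 μL final volume and 1% DMSO. Two test-compound concentrations were crossed with five 6TP concentrations, then cells were added (4000/well adherent, 7000/well suspension). Plates ran 72 h at 37 °C, 5% CO2, with Alamar Blue viability read-out and ≥3 independent experiments. Combination index was calculated by the Chou–Talalay method.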

HCT-116 [4] = experiment: Cytotoxicity against human HCT116 cells assessed as reduction in cell viability incubated for 72 hrs in presence of doxorubicin by alamar blue assay; assay type: functional, cell-based
Outline: (§4)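 Same combination format as the 6TP study, with the cytotoxic partner (doxorubicin, etoposide or paclitaxel) combined with test compound. Cells were at 4000/well (adherent) in 100 μL, 1% DMSO, for 72 h at 37 °C, 5% CO2, with Alamar Blue viability read-out. Combination index was derived by the Chou–Talalay protocol and reported as a median.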

HCT-116 [5] = experiment: Cytotoxicity against human HCT116 cells assessed as reduction in cell viability incubated for 72 hrs in presence of etoposide by alamar blue assay; assay type: functional, cell-based; outline: as §4
MIA PaCa-2 [6] = experiment: Cytotoxicity against human MIAPaCa2 cells assessed as cell viability at 2.5 uM incubated for 72 hrs in presence of 10 uM 6TP by alamar blue assay (reference value: 6.9 %); assay type: functional; outline: as §3
MIA PaCa-2 [7] = experiment: Cytotoxicity against human MIAPaCa2 cells assessed as cell viability at 2.5 uM incubated for 72 hrs in presence of 25 uM 6TP by alamar blue assay (reference value: 6.4 %); assay type: functional; outline: as §3
MIA PaCa-2 [8] = experiment: Cytotoxicity against human MIAPaCa2 cells assessed as cell viability at 2.5 uM incubated for 72 hrs in presence of 50 uM 6TP by alamar blue assay (reference value: 13.8 %); assay type: functional; outline: as §3
MIA PaCa-2 [9] = experiment: Cytotoxicity against human MIAPaCa2 cells assessed as combinational index at 5 uM incubated for 72 hrs in presence of 25 uM 6TP by alamar blue assay; assay type: functional; outline: as §3
MIA PaCa-2 [10] = experiment: Cytotoxicity against human MIAPaCa2 cells assessed as combinational index at 2.5 uM incubated for 72 hrs in presence of 25 uM 6TP by alamar blue assay; assay type: functional; outline: as §3
MIA PaCa-2 [11] = experiment: Cytotoxicity against human MIAPaCa2 cells assessed as cell viability at 5 uM incubated for 72 hrs in presence of 25 uM 6TP by alamar blue assay (reference value: 6.4 %); assay type: functional; outline: as §3
MIA PaCa-2 [12] = experiment: Cytotoxicity against human MIAPaCa2 cells assessed as combinational index at 5 uM incubated for 72 hrs in presence of 100 uM 6TP by alamar blue assay; assay type: functional; outline: as §3
MIA PaCa-2 [13] = experiment: Cytotoxicity against human MIAPaCa2 cells assessed as combinational index at 5 uM incubated for 72 hrs in presence of 200 uM 6TP by alamar blue assay; assay type: functional; outline: as §3
MIA PaCa-2 [14] = experiment: Cytotoxicity against human MIAPaCa2 cells assessed as combinational index at 2.5 uM incubated for 72 hrs in presence of 200 uM 6TP by alamar blue assay; assay type: functional; outline: as §3
MIA PaCa-2 [15] = experiment: Cytotoxicity against human MIAPaCa2 cells assessed as cell viability at 2.5 uM incubated for 72 hrs in presence of 100 uM 6TP by alamar blue assay (reference value: 30.7 %); assay type: functional; outline: as §3
MIA PaCa-2 [16] = experiment: Cytotoxicity against human MIAPaCa2 cells assessed as cell viability at 5 uM incubated for 72 hrs in presence of 100 uM 6TP by alamar blue assay (reference value: 30.7 %); assay type: functional; outline: as §3
MIA PaCa-2 [17] = experiment: Cytotoxicity against human MIAPaCa2 cells assessed as cell viability at 2.5 uM incubated for 72 hrs by alamar blue assay (reference value: 0 %); assay type: functional; conditions: MIA PaCa-2, 72 h, read-out: Activity; outline: as §3
MIA PaCa-2 [18] = experiment: Cytotoxicity against human MIAPaCa2 cells assessed as combinational index at 2.5 uM incubated for 72 hrs in presence of 100 uM 6TP by alamar blue assay; assay type: functional; outline: as §3
MIA PaCa-2 [19] = experiment: Cytotoxicity against human MIAPaCa2 cells assessed as cell viability at 5 uM incubated for 72 hrs in presence of 50 uM 6TP by alamar blue assay (reference value: 13.8 %); assay type: functional; outline: as §3
MIA PaCa-2 [20] = experiment: Cytotoxicity against human MIAPaCa2 cells assessed as cell viability at 5 uM incubated for 72 hrs by alamar blue assay (reference value: 0 %); assay type: functional; conditions: MIA PaCa-2, 72 h, read-out: Activity; outline: as §3
MIA PaCa-2 [21] = experiment: Cytotoxicity against human MIAPaCa2 cells assessed as cell viability at 5 uM incubated for 72 hrs in presence of 10 uM 6TP by alamar blue assay (reference value: 6.9 %); assay type: functional; outline: as §3
MIA PaCa-2 [22] = experiment: Cytotoxicity against human MIAPaCa2 cells assessed as combinational index at 5 uM incubated for 72 hrs in presence of 50 uM 6TP by alamar blue assay; assay type: functional; outline: as §3
MIA PaCa-2 [23] = experiment: Cytotoxicity against human MIAPaCa2 cells assessed as combinational index at 2.5 uM incubated for 72 hrs in presence of 50 uM 6TP by alamar blue assay; assay type: functional; outline: as §3

Row | SMILES | IC50 (HCT-116 [1]) | IC50 (A549) | IC50 (HeLa) | IC50 (MIA PaCa-2 [2]) | IC50 (U-937) | IC50 (REH) | also measured
1 | COc1cc(OC)c(C(=O)/C=C/c2ccccc2)c(O)c1Cc1ccccc1O | > 20 µM | 5.8 µM | 3.1 µM | > 20 µM | 6.8 µM | 9.7 µM | 
2 | COc1cc(O)c(Cc2ccccc2O)c(O)c1C(=O)CCc1ccccc1 [UVARETIN] | > 20 µM | 2.2 µM | 3.7 µM | 2 µM | 3.6 µM | 11.3 µM | Activity (HCT-116 [3]): inactive; Activity (HCT-116 [4]): inactive; Activity (HCT-116 [5]): inactive
3 | COc1cc(OC)c(C(C)=O)c(OC)c1 | > 20 µM | 9.8 µM | 3.8 µM | 14.3 µM | 7.2 µM | > 20 µM | 
4 | COc1cc(O)c(Cc2ccccc2O)c(O)c1C(=O)/C=C/c1ccccc1 | 19.5 µM | 4.3 µM | 4.6 µM | 5.1 µM | 2.3 µM | > 20 µM | Activity (HCT-116 [3]): inactive; Activity (HCT-116 [4]): inactive; Activity (HCT-116 [5]): inactive
5 | COCOc1cc(OC)cc(OC)c1C(=O)/C=C/c1ccccc1 | > 20 µM | 3.5 µM | 4.8 µM | 5.6 µM | 2.5 µM | 19.4 µM | 
6 | COc1cc(O)c(C(C)=O)c(OC)c1 [XANTHOXYLIN] | > 20 µM | > 20 µM | 18.7 µM | > 20 µM | > 20 µM | > 20 µM | 
7 | COCOc1cc(OCOC)c(C(=O)/C=C/c2ccccc2)c(OCOC)c1 | > 20 µM | 8.4 µM | 11.5 µM | 11.8 µM | 8.1 µM | > 20 µM | Activity (MIA PaCa-2 [6]): 14.2%; Activity (MIA PaCa-2 [7]): 15%; Activity (MIA PaCa-2 [8]): 16.9%; CI (MIA PaCa-2 [9]): 0.47; CI (MIA PaCa-2 [10]): 0.24; Activity (MIA PaCa-2 [11]): 17.3%; CI (MIA PaCa-2 [12]): 1.01; CI (MIA PaCa-2 [13]): 2.09; CI (MIA PaCa-2 [14]): 1.79; Activity (MIA PaCa-2 [15]): 17.6%; Activity (MIA PaCa-2 [16]): 19.3%; viability at 2.5 µM (MIA PaCa-2 [17]): 21.1%; CI (MIA PaCa-2 [18]): 0.96; Activity (MIA PaCa-2 [19]): 17%; viability at 5 µM (MIA PaCa-2 [20]): 20%; Activity (MIA PaCa-2 [21]): 18.4%; CI (MIA PaCa-2 [22]): 0.57; CI (MIA PaCa-2 [23]): 0.56
8 | C=CCOc1ccccc1Cc1c(OC)cc(OC)c(C(=O)/C=C/c2ccccc2)c1OC | > 20 µM | 8.5 µM | 5.8 µM | 9.4 µM | 7.5 µM | 12.6 µM | 
9 | COCOc1cc(O)c(C(=O)/C=C/c2ccccc2)c(OCOC)c1 | > 20 µM | > 20 µM | 16.7 µM | 7.8 µM | > 20 µM | > 20 µM | Activity (MIA PaCa-2 [6]): 7%; Activity (MIA PaCa-2 [7]): 7.2%; Activity (MIA PaCa-2 [8]): 9.7%; CI (MIA PaCa-2 [9]): 1.13; CI (MIA PaCa-2 [10]): 1.21; Activity (MIA PaCa-2 [11]): 8.2%; CI (MIA PaCa-2 [12]): 1.42; CI (MIA PaCa-2 [13]): 1.43; CI (MIA PaCa-2 [14]): 2.16; Activity (MIA PaCa-2 [15]): 15.2%; Activity (MIA PaCa-2 [16]): 19.9%; viability at 2.5 µM (MIA PaCa-2 [17]): 6.1%; CI (MIA PaCa-2 [18]): 2.18; Activity (MIA PaCa-2 [19]): 13%; viability at 5 µM (MIA PaCa-2 [20]): 7.2%; Activity (MIA PaCa-2 [21]): 8.1%; CI (MIA PaCa-2 [22]): 1.87; CI (MIA PaCa-2 [23]): 2.04
10 | COc1cc(O)c(C(=O)/C=C/c2ccccc2)c(OC)c1 [FLAVOKAWAIN B] | > 20 µM | 19.7 µM | > 20 µM | 18.2 µM | > 20 µM | > 20 µM | 
11 | COCOc1cc(OCOC)c(C(C)=O)c(OCOC)c1 | > 20 µM | > 20 µM | > 20 µM | 6.1 µM | 11.7 µM | > 20 µM | 
12 | COCOc1cc(O)c(C(C)=O)c(OCOC)c1 | > 20 µM | > 20 µM | 12.2 µM | > 20 µM | 7.4 µM | > 20 µM | 
13 | COc1cc(OC)c(C(=O)/C=C/c2ccccc2)c(OC)c1 | > 20 µM | 4.3 µM | 5.2 µM | > 20 µM | 6.7 µM | > 20 µM | 
14 | COCOc1cc(OC)cc(OC)c1C(C)=O | > 20 µM | 16.9 µM | 14 µM | > 20 µM | 13.3 µM | > 20 µM | 
15 | CC(=O)c1c(O)cc(O)cc1O [2,4,6-TRIHYDROXYACETOPHENONE] | > 20 µM | > 20 µM | > 20 µM | > 20 µM | > 20 µM | > 20 µM | 
